Results published in ChEMBL document CHEMBL1131304, “Epidoxoform: a hydrolytically more stable anthracycline-formaldehyde conjugate toxic to resistant tumor cells” (J Med Chem, 1998).

Experiments:
MCF7 [1] = assay: Compound was tested for its toxicity against human breast cancer cells(MCF-7); type: functional, cell-based
How it was run: (§1)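 MCF-7 and MCF-7/ADR cells were grown at 37 °C in 5% CO2 in phenol red-free RPMI 1640 with 10% FBS, 2 mM L-glutamine, 25 mM HEPES and penicillin/streptomycin. MCF-7/ADR medium also held 5 μM doxorubicin. Cells were exposed to drug for 3 h in RPMI 1640/10% FBS/1% DMSO, then stained by crystal violet. IC50 was given as nmolar equiv/L.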

MCF7 [2] = assay: (§2) Compound was tested for its toxicity against doxorubicin resistant human breast cancer cells (MCF-7/ADR).; type: functional, cell-based; how it was run: as §1
[3] = Compound was evaluated for its half life at 25 degree Centigrade
[4] = Compound was evaluated for its half life at 37 degree Centigrade.
NCI/ADR-RES = assay: as §2; type: functional, cell-based; how it was run: as §1

COc1cccc2c1C(=O)c1c(O)c3c(c(O)c1C2=O)C[C@@](O)(C(C)=O)C[C@@H]3OC1CC2C(OCN2CN2COC3C(C)OC(O[C@H]4C[C@](O)(C(C)=O)Cc5c(O)c6c(c(O)c54)C(=O)c4c(OC)cccc4C6=O)CC32)C(C)O1 (some centres undefined) [DAUNOFORM]
IC50 (MCF7 [1]): 8 nM equiv l-1
IC50 (MCF7 [2]): 10 nM equiv l-1

COc1cccc2c1C(=O)c1c(O)c3c(c(O)c1C2=O)C[C@@](O)(C(=O)CO)C[C@@H]3O[C@@H]1C[C@@H](N)[C@H](O)[C@@H](C)O1
half-life [3]: 35 min
half-life [4]: 15 min

COc1cccc2c1C(=O)c1c(O)c3c(c(O)c1C2=O)C[C@@](O)(C(=O)CO)C[C@@H]3O[C@H]1C[C@H]2C(OCN3CN2CO[C@H]2[C@@H](C)O[C@@H](O[C@H]4C[C@](O)(C(=O)CO)Cc5c(O)c6c(c(O)c54)C(=O)c4c(OC)cccc4C6=O)C[C@@H]23)[C@H](C)O1 (some centres undefined) [EPIDOXOFORM]
IC50 (MCF7 [1]): 65 nM equiv l-1
IC50 (NCI/ADR-RES): 70 nM equiv l-1

COc1cccc2c1C(=O)c1c(O)c3c(c(O)c1C2=O)C[C@@](O)(C(C)=O)C[C@@H]3O[C@H]1C[C@H](N)[C@H](O)[C@H](C)O1 [DAUNORUBICIN]
IC50 (MCF7 [1]): 60 nM equiv l-1
IC50 (NCI/ADR-RES): 2000 nM equiv l-1

COc1cccc2c1C(=O)c1c(O)c3c(c(O)c1C2=O)C[C@@](O)(C(=O)CO)C[C@@H]3OC1CC2C(OCN2CN2COC3C(C)OC(O[C@H]4C[C@](O)(C(=O)CO)Cc5c(O)c6c(c(O)c54)C(=O)c4c(OC)cccc4C6=O)CC32)C(C)O1 (some centres undefined) [DOXOFORM]
IC50 (MCF7 [1]): 2 nM equiv l-1
IC50 (NCI/ADR-RES): 1 nM equiv l-1

COc1cccc2c1C(=O)c1c(O)c3c(c(O)c1C2=O)C[C@@](O)(C(=O)CO)C[C@@H]3O[C@H]1C[C@H](N)[C@H](O)[C@H](C)O1 [DOXORUBICIN]
IC50 (MCF7 [1]): 300 nM equiv l-1
IC50 (NCI/ADR-RES): 10000 nM equiv l-1

COc1cccc2c1C(=O)c1c(O)c3c(c(O)c1C2=O)C[C@@](O)(C(=O)CO)C[C@@H]3O[C@H]1C[C@H](N)[C@@H](O)[C@H](C)O1 [EPIRUBICIN]
IC50 (MCF7 [1]): 200 nM equiv l-1
IC50 (NCI/ADR-RES): > 10000 nM equiv l-1
